Screening data from PubChem BioAssay.
TAG inh – reduces triacylglycerol accumulation in H9c2 cells. 230,000 tested, 0.66% active. Nile Red lipid (TAG) fluorescence; cells loaded with 200 µM oleic acid. inhibition, % at 12.5 µM;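 active means pattern-corrected inhibition of lipid staining of at least 50% with the nuclear-stain viability signal not falling by more than 50%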;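 further: 0% = DMSO wells and 100% = triacsin C control wells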
NTR1 agonist – NTR1 (human) agonism | P30989 | NTR1-U2OS beta-arrestin-GFP spot imaging, agonist mode | activation, % at 20 µM | 330,000 tested, 0.17% active | AID 493036;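 active means activation at or above 40% of the spot to cytoplasm intensity ratio, with at least 20 cells analyzed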;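 further: 0% = DMSO without peptide and 100% = 100 nM NTR1 peptide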
Target sequence (P30989 whole entry, looked up): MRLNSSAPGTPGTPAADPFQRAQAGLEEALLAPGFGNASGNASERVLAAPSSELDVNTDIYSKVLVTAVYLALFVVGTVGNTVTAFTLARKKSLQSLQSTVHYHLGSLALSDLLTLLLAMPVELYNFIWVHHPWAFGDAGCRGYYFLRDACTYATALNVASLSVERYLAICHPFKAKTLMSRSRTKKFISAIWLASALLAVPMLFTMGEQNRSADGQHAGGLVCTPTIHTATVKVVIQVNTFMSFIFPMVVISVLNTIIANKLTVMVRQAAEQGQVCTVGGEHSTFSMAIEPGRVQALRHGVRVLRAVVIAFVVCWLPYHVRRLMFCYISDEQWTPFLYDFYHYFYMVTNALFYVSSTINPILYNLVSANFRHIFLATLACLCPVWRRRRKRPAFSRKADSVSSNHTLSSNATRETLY
MC4R antag cAMP – blocks human MC4R cAMP signaling. MC4R-expressing cells, MTII-stimulated cAMP, LANCE TR-FRET. inhibition, % at 6.5 µM. 360,000 tested, 0.48% active;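 active means inhibition above its plate's cutoff, the mean of tested wells on that plate plus 3 SD, cut at about 29% in these data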;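 further: 0% = Melanotan II alone and 100% = Melanotan II plus saturating MCL0020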
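Test system: U2OS cells stably expressing human melanocortin 4 receptor (MC4R); also added: Melanotan II challenge; compound: 6.5 µM single dose; timing: 30-min compound preincubation, 1-h Melanotan II challenge, 1-h detection, room temperature; signal: Eu-cAMP/anti-cAMP TR-FRET, emission 671 nm; repeats: one well per compound, no replicates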
TbMetRS inhib – Trypanosoma brucei MetRS inhibition; inhibition, % at 11.9 µM; 360,000 tested, 0.4% active; purified T. brucei MetRS, ATP depletion, Kinase-Glo luminescence;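 active means inhibition above a per-plate cutoff of the control wells' mean inhibition plus 3 SD, cut at about 5.5% in these data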;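 further: 0% = DMSO wells median and 100% = median of wells with control inhibitor compound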
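Assay system: T. brucei methionyl-tRNA synthetase, purified | Medium: HEPES buffer with MgCl2, KCl, DTT, spermine, BSA, pyrophosphatase | Compound: 11.9 µM single point | Incubation: 15 min enzyme-compound preincubation, 2 h reaction, 10 min detection, 25 °C | Measured by: Kinase-Glo luciferase luminescence reporting remaining unconsumed ATP | Measure: % inhibition normalized to control-well medians | Replication: Singlicate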
aDG glyco act – alpha-DG glycosylation activation; activation, % at 10 µM; Pro5-aDG cells, alpha-DG glycosylation AlphaScreen (IIH6); 0% Pro5, 100% B10-LARGE cell signal; 360,000 tested, 0.22% active;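 active means activation of at least 8% versus controls, or a plate z-score of at least 8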;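 further: Pro5 are CHO cells carrying HIG-tagged alpha-DG that lacks glycosylation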
MC4R barr agon – human MC4R agonism via beta-arrestin | P32245 | U2OS MC4R beta-arrestin complementation, luminescence; percent of melanotan II response, DMSO zero | activation, % at 8.9 µM | 360,000 tested, 0.98% active | AID 540308;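 active means activation above a per-plate cutoff, the mean activation of sample wells on that plate plus 3 SD, cut at about 8% in these data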
TbMetRS confirm – Trypanosoma brucei MetRS inhibition confirmed; shares compounds with TbMetRS inhib; T. brucei MetRS enzyme, luminescence (ATP depletion); inhibition, % at 11.9 µM; 1,400 tested, 93% active; in the data active means inhibition above about 7%
Jurkat tox – counter-screen for T. brucei MetRS inhibitors: Jurkat cell cytotoxicity; 1,400 tested, 12% active; shares compounds with TbMetRS inhib; inhibition, % at 8.3 µM; AID 624413; Jurkat cells viability, ATP luminescence; in the data active means inhibition above about 15%;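 further: 0% = vehicle and 100% = reference inhibitor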
Tb MetRS inh FP – inhibits T. brucei methionyl tRNA synthetase in orthogonal FP test; shares compounds with TbMetRS inhib; purified T. brucei MetRS, fluorescence polarization; inhibition, % at 11.9 µM; 1,400 tested, 44% active; AID 651607; in the data active means inhibition above about 17%;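 further: 0% = vehicle wells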
* marks the source's active call; other numbers are inactive results; . = not tested or not shown. Hits are enriched below; roughly 2.4% of the tested compounds scored in any of these assays.

SMILES	TAG inh	NTR1 agonist	MC4R antag cAMP	TbMetRS inhib	aDG glyco act	MC4R barr agon	TbMetRS confirm	Jurkat tox	Tb MetRS inh FP
COCCCNC(=O)c1cccc2c(-c3cccc(C(N)=O)c3)coc12	13	.	18	0	0	-2	.	.	.
CCOc1ccc(S(=O)(=O)c2c[nH]c3ccccc3c2=O)cc1	.	0	2	13*	0	-2	24*	1	6
O=C(NCC1OCCc2ccccc21)c1ccc(NC(=O)c2ccccc2Cl)cc1 (configuration not stated)	.	1	4	-1	1	-1	.	.	.
CCOc1ccc(NC(=S)NCc2nc3ccccc3[nH]2)cc1	-5	1	23	4	0	3	.	.	.
CCN(CC(=O)Nc1ccc(OC)cc1)C(=O)c1ccc2c(c1)NC(=O)C(C)S2 (configuration not stated)	2	0	23	18*	0	-1	48*	-1	24*
COc1ccccc1NS(=O)(=O)c1cccc(NC(=O)Nc2ccccc2)c1	.	8	8	88*	1	0	100*	13	105*
COc1cccc(NC(=O)CSCC(=O)Nc2ccccc2)c1	-17	1	0	6.1*	0	-2	18*	-8	2
COc1ccc(N2CCN(C(=O)c3ccccc3)CC2)c([N+](=O)[O-])c1	-5	-2	10	8.2*	0	4	9.3*	6	10
CCCc1nc2c3ccccc3ccn2c1Cc1ccc(OC)cc1C	.	.	.	-1	3	.	.	.	.
O=C(COC(=O)c1cc(Br)ccc1O)Nc1ccc2c(c1)OCCO2	-1	1	7	0	0	0	.	.	.
Cc1ccccc1S(=O)(=O)NC(=O)C1(C)CCN1C(=O)CC1CCCCC1 (configuration not stated)	7	.	0	1	0	0	.	.	.
O=C(CSc1nnc(Cc2ccc(Cl)cc2)o1)Nc1ccccc1	4	0	23	7.5*	0	-1	14*	1	10
Oc1ccccc1C=NNc1nc2ccccc2s1	10	.	-1	0	0	1	.	.	.
COc1ccc(CNC(=O)CSc2nnc3c(n2)[nH]c2ccc(C)cc23)cc1	.	-1	13	33*	0	-1	82*	0	55*
Cc1ccc(NC(=O)CCNS(=O)(=O)c2cc(Br)cnc2N)cc1Cl	.	9	1	44*	0	-1	58*	7	22*
Cc1cccc(NC(=O)Cn2c(/C=C/c3ccccc3)nc3ccccc32)c1	.	1	10	10*	1	2	19*	0	10
CC1(C(=O)Nc2cnc3ccccc3c2)CCN1Cc1ccc(OC(F)(F)F)cc1 (configuration not stated)	3	.	18	0	0	2	.	.	.
COc1cc(CNCc2ccccn2)ccc1OCc1ccc(Cl)cc1Cl	7	-1	30*	9.9*	2	9.2*	17*	15	12
Cc1ccc(C2NC(=NCc3ccccc3)Nc3nc(C)cc(=O)n32)cc1 (configuration not stated)	9	0	2	7.6*	0	-2	17*	-1	-1
COCCCNC(=S)NNC(=O)c1ccc(S(=O)(=O)N2CCC(C)CC2)cc1	10	1	-2	59*	1	-3	80*	3	50*
CCCCn1c(NC(C)=O)c(C#N)c2nc3ccccc3nc21	3	-1	5	0	0	-1	.	.	.
Cc1ccc(C)c(C(O)c2ncc(-c3cccc(F)c3)[nH]2)c1 (configuration not stated)	-15	.	5	0	0	2	.	.	.
CC(C)c1ccc(N)c(S(=O)(=O)O)c1	-3	0	18	7.7*	0	-2	2	0	6
O=C(COc1ccc2c(c1)CCC2)NCc1cccc(Cl)c1	.	0	7	0	0	0	.	.	.
O=c1c(OC2OC(CO)C(O)C(O)C2OC2OC(CO)C(O)C(O)C2O)c(-c2ccc(O)cc2)oc2cc(O)cc(O)c12 (configuration not stated)	.	0	3	7.1*	0	-1	22*	-3	23*
SMILES	TAG inh	NTR1 agonist	MC4R antag cAMP	TbMetRS inhib	aDG glyco act	MC4R barr agon	TbMetRS confirm	Jurkat tox	Tb MetRS inh FP
CCOC(=O)c1cccc(NC(=O)Cn2c(CC(=O)NC)nc3ccccc32)c1	.	0	4	79*	2	-2	88*	5	71*
CCN1C(=O)[C@H]2[C@@H](c3ccc(-c4ccc(OC)cc4)cc3)N[C@@](C)(C(=O)OC)[C@H]2C1=O	8	0	5	0	0	0	.	.	.
CN(C)CCCn1c(SCC(=O)N2c3ccccc3Sc3ccccc32)nc2ccccc2c1=O	.	.	17	-1	0	7	.	.	.
CCc1cc(=O)oc2cc(C)cc(OC(C)C(=O)NC(Cc3c[nH]c4ccc(O)cc34)C(=O)O)c12 (configuration not stated)	.	-1	8	5.8*	0	1	13*	-6	5
O=C(NNC(=O)c1cc(-c2ccc(Cl)c(Cl)c2)nc2ccccc12)Nc1ccccc1	9	2	4	45*	2	2	94*	2	81*
Cc1cccc(C)c1-n1nnnc1C1(C)CCC(=O)N1CC1CCCCC1 (configuration not stated)	.	.	.	-2	0	.	.	.	.
Cc1ccc2nc(C3CCN(S(=O)(=O)c4ccc5ccccc5c4)CC3)[nH]c2c1	.	0	8	48*	1	-2	69*	4	36*
O=C(NCCc1nc2ccccc2[nH]1)c1ccc(Cl)c([N+](=O)[O-])c1	13	0	12	94*	0	0	100*	6	97*
CC(C)C[C@@H]1Cc2[nH]c(=S)[nH]c(=O)c2[C@H](C)O1	.	.	.	-1	0	.	.	.	.
COC(=O)C[C@H]1CC[C@@H]2[C@H](COC[C@H](O)CN2S(=O)(=O)c2ccccc2OC)O1	.	.	.	0	0	.	.	.	.
Cc1[nH]c2ccccc2c1C(=O)C(=O)N1CCN(c2ccccc2)CC1	.	0	2	12*	0	2	19*	-12	10
O/N=C/c1cn(-c2ccccc2)nc1-c1ccccc1	.	.	-2	0	1	3	.	.	.
COc1ccccc1-c1sc2ccccc2c1-c1ccc(OCCN2CCCCC2)cc1	21	7	6	-1	0	5	.	.	.
COc1ccc(CC(N)c2csc(Nc3cccc(OC)n3)n2)cc1 (configuration not stated)	-4	.	-12	0	2	2	.	.	.
CC1(C)CC(N2CCN(CCO)CC2)=CC(=S)N1	.	-1	0	6.2*	0	2	3	0	-3
